Compound activity deposited in PubChem by The Scripps Research Institute Molecular Screening Center.
CHRM5 antagonist – blocks acetylcholine activation of human M5 receptor; AID 624040; CHO-hM5 cells, Fluo-8 calcium fluorescence, ACh EC80; hit rate 0.59% among 360,000; inhibition, % at 3 µM; P08912;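 active means inhibition above a per-plate cutoff, the mean of that plate's test compounds plus 3 SD, cut at about 27% in these data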;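 further: 0% = acetylcholine EC80 with DMSO and 100% = DMSO without agonist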
Target sequence (P08912 whole entry, looked up): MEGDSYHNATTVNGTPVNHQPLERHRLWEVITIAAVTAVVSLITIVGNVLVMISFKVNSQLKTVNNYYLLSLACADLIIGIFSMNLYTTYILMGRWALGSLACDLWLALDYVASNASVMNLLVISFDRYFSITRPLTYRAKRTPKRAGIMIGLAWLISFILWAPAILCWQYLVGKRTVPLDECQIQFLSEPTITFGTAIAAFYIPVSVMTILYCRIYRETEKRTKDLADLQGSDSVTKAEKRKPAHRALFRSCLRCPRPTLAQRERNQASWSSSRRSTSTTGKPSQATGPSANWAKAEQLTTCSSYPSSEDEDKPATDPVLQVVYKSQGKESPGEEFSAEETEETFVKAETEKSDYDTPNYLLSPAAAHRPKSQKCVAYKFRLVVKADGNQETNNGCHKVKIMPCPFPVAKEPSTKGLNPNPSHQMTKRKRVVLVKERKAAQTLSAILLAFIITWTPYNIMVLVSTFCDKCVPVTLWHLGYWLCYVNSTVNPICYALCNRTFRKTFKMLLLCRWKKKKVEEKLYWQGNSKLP
M1 ag – agonists of human M1 muscarinic receptor. AID 588814. activation, % at 3 µM. P11229. hit rate 0.33% among 360,000. CHO-K1 hM1, Fluo-8 calcium fluorescence, agonist mode; 0% DMSO, 100% acetylcholine EC100;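 active means activation above the run's mean compound activation plus 3 SD, cut at about 16% in these data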;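 further: peak over basal fluorescence ratio within a 140 s kinetic read after compound addition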
M1 PAM – potentiates human M1 receptor response to acetylcholine | P11229 | CHO-K1 hM1, Fluo-8 calcium fluorescence, ACh EC20; 0% = ACh EC20, 100% = maximal ACh | activation, % at 3 µM | hit rate 0.088% among 360,000; in the data active means activation above about 19%, passing the limit was not always enough
CHRM5 PAM – CHRM5 positive allosteric modulation. activation, % at 3 µM. P08912. AID 624038. hit rate 0.3% among 360,000. CHO-K1 hM5, Fluo-8 calcium, ACh EC20 PAM; 0% = ACh EC20, 100% = ACh EC100;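 active means activation above the run cutoff, the mean activation of all test compounds plus 3 SD, cut at about 18% in these data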
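System: CHO-K1 cell line with stable human muscarinic M5 receptor expression | Also added: EC20 acetylcholine as agonist stimulus | Compound: One concentration, 3 µM final (nominal) | Timing: Fluo-8 loading 80 min at 37 °C plus 30 min room temperature | Measured by: Fluo-8 calcium dye fluorescence, kinetic read | Read-out basis: % activation, ACh-normalized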
M5 ag – agonists of human muscarinic M5 receptor (CHRM5) | hit rate 0.19% among 360,000 | P08912 | activation, % at 3 µM | CHO-K1 hM5 cells, Fluo-8 calcium fluorescence; 0% DMSO wells, 100% maximal acetylcholine response;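 active means activation above the run's mean over test compounds plus 3 SD, cut at about 23% in these data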;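 further: signal is peak over basal fluorescence ratio across the kinetic read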
M1 antag – blocks human M1 muscarinic receptor; inhibition, % at 3 µM; CHO-K1 hM1, Fluo-8 calcium fluorescence, ACh EC80 antagonist; hit rate 1.3% among 360,000; AID 588852; P11229;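 active means percent inhibition above its own plate's cutoff, namely the mean of that plate's compound wells plus 3 SD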;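 further: peak over basal fluorescence ratio during 140 s after agonist addition; 0% = ACh EC80 plus DMSO and 100% = DMSO alone without agonist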
An asterisk follows results filed as active. Most compounds without a hit are left out; they make up all but 2.1% or so of the library.

SMILES | CHRM5 antagonist | M1 ag | M1 PAM | CHRM5 PAM | M5 ag | M1 antag
CC1CN(C)C(C)c2c1oc1ccc(N)cc21 (configuration not stated) | -2.6 | -6.8 | 6.1 | 19.5* | -1.1 | -2.5
CCOC(=O)N1CCC(NC(=O)Cn2c3c(c(-c4ccccc4Cl)cc2=O)CCC3)CC1 | 0.7 | -6.2 | 4.6 | -3.2 | 2.0 | -9.1
COc1ccc(N(CC(=O)NCCSc2ccccc2)S(=O)(=O)c2ccccc2)c(OC)c1 | 17.1 | 0.0 | -5.2 | -31.4 | -2.7 | 13.6
CC1CN(C)C(C)c2c1oc1ccc([N+](=O)[O-])cc21 (configuration not stated) | 2.7 | -5.0 | 5.6 | 6.0 | -0.4 | -4.4
Cc1ccc(F)cc1-c1cc(C(=O)NCc2cc(C(F)(F)F)cc(C(F)(F)F)c2)[nH]n1 | 1.0 | -1.5 | -19.1 | 3.6 | -0.8 | 24.3
CC1CCCN(CCOc2ccc(Br)cc2)C1 (configuration not stated) | 3.8 | -8.7 | -8.8 | -0.7 | -3.2 | 5.6
O=C(CN1CCCCC1)Nc1cc(Cl)ccc1Oc1ccccc1 | -2.4 | -5.0 | -14.7 | -7.9 | -4.2 | 17.2
C[C@H]1CN([C@@H](C)CO)C(=O)CCCn2nncc2CO[C@@H]1CN(C)Cc1ccc(-c2ccccc2)cc1 | -2.7 | -4.6 | -26.0 | -4.7 | 1.5 | 37.1*
O=C(Cn1c2ccccc2c2nc3n(c(=O)c21)CCS3)Nc1ccccc1C(F)(F)F | 8.3 | 0.0 | 6.0 | 19.2* | 10.9 | -1.8
CC(=C/c1ccc(C(C)C)cc1)/C=N/NC(=O)Cn1nnnc1N | 30.5* | -6.5 | 7.1 | -12.3 | -14.8 | -13.0
Cc1[nH]n(-c2ccccc2)c(=O)c1/C=N/NC(=O)c1ccc(O)cc1O | 13.1 | -3.5 | 5.4 | -4.6 | -2.9 | -7.8
O=C1N[C@@H](c2ccccc2)COC(=O)[C@@H](Cc2ccc(F)cc2)CC/C=C/C[C@H]1CC(=O)N(CCO)Cc1ccccc1 | 9.9 | 2.3 | -10.1 | -12.8 | 5.8 | 28.1*
Cc1ccccc1C(=NCCCN(C)C)c1ccccc1C | 24.6 | -15.4 | -27.6 | -18.9 | -7.3 | 77.2*
Cc1ccc(N2C(=O)C(CN3CCCC3)C2c2ccccc2)cc1 (configuration not stated) | -0.5 | -15.8 | -37.3 | 0.6 | -10.0 | 25.1*
Cc1oc(-c2cc(F)ccc2F)nc1CN(C)Cc1ccc2nccnc2c1 | 3.9 | -5.7 | 6.5 | 3.5 | 0.5 | -4.0
Cc1c(CCOC(=O)CC23CC4CC(CC(C4)C2)C3)sc[n+]1CC(=O)c1ccccc1 | -1.5 | -5.3 | -10.1 | 3.2 | -10.2 | 19.2
Cc1ccc(NC(=O)COc2ccc3c(c2)OCO3)c(Cl)c1 | 5.2 | 6.9 | 27.0* | 10.8 | 0.9 | -13.3
COc1ccc(-c2cn3cccnc3n2)cc1NC(=O)C1CC1 | -2.5 | -3.1 | -3.3 | 19.0* | -1.4 | 1.6
Cc1ccc(S(=O)(=O)Nc2ccc3c(c2)nc(CCN2CCN(c4ccccn4)CC2)n3C)cc1 | 14.1 | -3.2 | -23.6 | -6.5 | -9.3 | 78.6*
CC[N+](C)(CC)CCC(c1ccccc1)C1CCCCC1 (configuration not stated) | 99.0* | -9.1 | -29.3 | -31.6 | -25.6 | 99.7*
COc1cccc(N2C(=O)C3CCCN3C2c2cccs2)c1 (configuration not stated) | 8.1 | 18.4* | 6.8 | 3.5 | -2.2 | -6.3
COCc1[nH][nH]c(=O)c1C=Nc1ccc(OC(F)(F)F)cc1 | 6.2 | -4.2 | -3.0 | -7.2 | -2.7 | 5.2
O=C1N=C(N2CCN(c3ccccc3)CC2)S/C1=C/c1cccs1 | 27.4* | -4.9 | 6.5 | -10.6 | -2.7 | -5.5
O=c1ccc(-c2n[nH]c(=S)n2-c2ccc(F)c(Cl)c2)n[nH]1 | -5.7 | -11.4 | 14.2 | -0.8 | -6.2 | -4.0
CCOC(=O)c1nn(-c2ccc(C)cc2)c2nc(Nc3ccccc3)cc(=O)n12 | 4.6 | -2.3 | 9.6 | -0.1 | -1.6 | 1.5
SMILES | CHRM5 antagonist | M1 ag | M1 PAM | CHRM5 PAM | M5 ag | M1 antag
COc1ccc(CN2CCCC(C(=O)c3cccc(OC(C)C)c3)C2)cc1Cn1cccn1 (configuration not stated) | 9.0 | -4.8 | -24.1 | -6.3 | -16.6 | 36.5*
Cc1onc(-c2ccccc2)c1C(=O)NNC(=O)c1ccccc1 | 6.5 | -2.5 | 10.4 | 1.4 | -3.0 | -16.8
N#CC1=C(N)OC2=C(C(=O)CC(c3ccccc3)C2)C1c1ccc2c(c1)OCO2 (configuration not stated) | 16.0 | -12.7 | -25.8 | -18.2 | -8.0 | 62.3*
Cc1ccc(NS(=O)(=O)c2ccc(C(=O)NCc3ccncc3)cc2)cc1 | 5.0 | 17.9* | 4.9 | -5.5 | 17.7 | 2.0
COc1ccc(/C=N/n2nnnc2N)c(OC)c1 | 0.8 | -7.9 | -7.6 | 1.7 | -2.9 | 38.3*
COCCn1c(SCc2ccc(C(=O)OC)o2)nc2ccccc2c1=O | 3.5 | -9.6 | -2.1 | -6.0 | -3.1 | -3.8
CCCCc1nnc(NC(=O)C23CC4CC(CC(NC(C)=O)(C4)C2)C3)s1 | 33.4* | -3.0 | 0.1 | -10.7 | -3.4 | 1.6
Cc1cccc(CN2CCC(Oc3ccc(C(=O)N4CCCCC4)cc3)CC2)c1 | 14.0 | -4.1 | 8.1 | -6.5 | -8.8 | -15.1
O=Nc1c(O)n(Cc2ccc(Cl)cc2)c2ccccc12 | -6.7 | 18.4* | 21.8* | 9.9 | -3.0 | -15.8
CCOc1ccc(/C=C/[N+](=O)[O-])c2ccccc12 | 86.1* | 1.8 | 14.9 | -14.6 | 54.1* | 25.1
CCOc1ccc(C(=O)NCCCn2ccnc2)cc1 | -0.3 | -1.6 | 0.0 | 18.1* | -7.4 | 7.9
Cc1c(NC(=O)C(C)Sc2nccn2C)c(=O)n(-c2ccccc2)n1C (configuration not stated) | 11.6 | -1.4 | 3.8 | -19.3 | 3.9 | -12.6
COc1cccc(OC2(C)CCN(Cc3ccc(-c4ccccn4)cc3)C2)c1 (configuration not stated) | 4.0 | -7.6 | -22.2 | -8.4 | -2.5 | 18.9
O=C(NCCN1CCCCC1)Nc1cccc(Cl)c1Cl | 6.7 | -4.4 | 17.3 | -2.9 | -4.8 | -16.7
CCn1c(CNC(=O)COc2ccc(C(C)C)cc2)nnc1SCC(=O)Nc1ccccc1F | -1.6 | -1.8 | 10.1 | 2.9 | 2.9 | -12.8
CC1(c2ccc(OC(F)F)cc2)NC(=O)N(CC(=O)Nc2cccnc2Cl)C1=O (configuration not stated) | 8.3 | 43.9* | -8.4 | -11.6 | 43.3* | 18.6
COc1ccc(Cc2nnc(SCC(=O)c3ccccc3)o2)cc1 | 3.9 | -1.5 | 4.1 | -1.7 | -2.6 | -0.8
N#Cc1ccc(-c2ccc(OCC(=O)Nc3cccnc3)cc2)cc1 | 24.3 | 3.1 | -11.8 | -15.3 | 5.3 | 18.4
COc1ccc(-c2nc3ccc(N4CCCC4)cc3c(=O)[nH]2)cc1OC | -7.0 | -0.8 | 1.7 | 18.7* | -4.5 | -0.9
Cc1nc2scc(-c3ccc(C(C)(C)C)cc3)c2c(=O)n1N | 33.4* | -0.7 | -17.0 | -19.4 | 4.1 | 13.4
CC/S(=N\S(=O)(=O)c1ccc(C)cc1)c1ccccc1 (configuration not stated) | 4.0 | -2.9 | 2.5 | 2.8 | -1.8 | 0.8
Cc1ccc(/C=C2\SC(N3CCN(C(c4ccccc4)c4ccccc4)CC3)=NC2=O)o1 | 38.1* | -10.8 | -26.2 | -19.1 | -7.3 | 51.9*
CCCCC(=O)Nc1ccc(C(=O)c2ccccc2)cc1 | -4.0 | -8.7 | 1.3 | -1.3 | -2.8 | -5.5
COc1cc(C(=S)N2CCOCC2)cc(OC)c1OC(=O)c1ccc(F)cc1 | -3.3 | -1.3 | 9.3 | 1.3 | -5.9 | -16.8
